{"source": "ChEMBL document CHEMBL4152211", "about": "“Discovery of novel Methylsulfonyl phenyl derivatives as potent human Cyclooxygenase-2 inhibitors with effective anticonvulsant action: Design, synthesis, in-silico, in-vitro and in-vivo evaluation” (Eur J Med Chem, 2018)", "key": {"[1]": {"biological_target": "T1, Prostaglandin G/H synthase 2 (Homo sapiens) (UniProt P35354)", "T1 sequence (whole entry)": "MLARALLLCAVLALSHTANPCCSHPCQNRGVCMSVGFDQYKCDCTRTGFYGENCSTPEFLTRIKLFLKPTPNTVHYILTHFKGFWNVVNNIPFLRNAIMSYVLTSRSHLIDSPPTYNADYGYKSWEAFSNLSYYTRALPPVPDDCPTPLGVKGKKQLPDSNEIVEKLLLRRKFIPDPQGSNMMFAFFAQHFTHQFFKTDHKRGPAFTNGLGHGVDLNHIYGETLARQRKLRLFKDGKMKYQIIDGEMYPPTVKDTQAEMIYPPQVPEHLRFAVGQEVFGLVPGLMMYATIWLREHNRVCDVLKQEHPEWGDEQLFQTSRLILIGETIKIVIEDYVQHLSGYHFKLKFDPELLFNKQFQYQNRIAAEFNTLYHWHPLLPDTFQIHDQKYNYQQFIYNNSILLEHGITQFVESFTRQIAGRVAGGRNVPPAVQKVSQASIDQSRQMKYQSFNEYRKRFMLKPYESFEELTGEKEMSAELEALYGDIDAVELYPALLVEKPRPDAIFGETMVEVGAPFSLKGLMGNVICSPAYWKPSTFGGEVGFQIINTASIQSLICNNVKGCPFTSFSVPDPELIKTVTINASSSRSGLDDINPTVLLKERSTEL", "experiment": "Inhibition of human recombinant COX2 at 10 uM using arachidonic acid as substrate preincubated for 5 mins followed by substrate addition and measured after 2 mins by ADPH probe-based fluorescence assay relative to control", "how_it_was_run": "(§1)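 Kit assay in 100 mM Tris-HCl pH 8.0. Enzyme, heme and inhibitor (DMSO stocks) are incubated 5 min at room temperature. ADPH is added, then arachidonic acid starts the reaction. After 2 min, fluorescence is read at ex 535/em 590 nm. Percent inhibition is taken versus the 100% activity well, background wells included. IC50 is derived from percentage inhibition, mean of three independent experiments.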"}, "[2]": {"biological_target": "T2, Prostaglandin G/H synthase 2 (Homo sapiens, UniProt P35354)", "T2 sequence (P35354 whole entry)": "T1 sequence (whole entry)", "experiment": "Inhibition of human recombinant COX2 using arachidonic acid as substrate preincubated for 5 mins followed by substrate addition and measured after 2 mins by ADPH probe-based fluorescence assay", "how_it_was_run": "as §1"}, "Mus musculus [3]": {"system": "Mus musculus", "experiment": "Anticonvulsant activity in Swiss albino mouse assessed as protection against subcutaneous pentylenetetrazole-induced seizures at 100 mg/kg, ip administered 0.5 hrs prior to PTZ challenge and measured after 30 mins", "assay_type": "functional", "how_it_was_run": "(§2)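 Male Swiss Albino mice (25–30 g), 6 per group, dosed i.p. with drugs in sterile saline, then challenged with PTZ 85 mg/kg s.c. (CD97), given at 10 ml/kg, 0.5 h or 4 h later. Each animal is observed singly for seizures. Protection is scored as protected/total animals.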"}, "Mus musculus [4]": {"system": "Mus musculus", "experiment": "Anticonvulsant activity in Swiss albino mouse assessed as protection against subcutaneous pentylenetetrazole-induced seizures at 300 mg/kg, ip administered 0.5 hrs prior to PTZ challenge and measured after 30 mins", "assay_type": "functional", "how_it_was_run": "as §2"}, "Mus musculus [5]": {"system": "Mus musculus", "experiment": "Anticonvulsant activity in Swiss albino mouse assessed as protection against subcutaneous pentylenetetrazole-induced seizures at 100 mg/kg, ip administered 4 hrs prior to PTZ challenge and measured after 30 mins", "assay_type": "functional", "how_it_was_run": "as §2"}, "Mus musculus [6]": {"system": "Mus musculus", "experiment": "Anticonvulsant activity in Swiss albino mouse assessed as protection against subcutaneous pentylenetetrazole-induced seizures at 300 mg/kg, ip administered 4 hrs prior to PTZ challenge and measured after 30 mins", "assay_type": "functional", "how_it_was_run": "as §2"}, "Mus musculus [7]": {"system": "Mus musculus", "experiment": "Anticonvulsant activity in Swiss albino mouse assessed as protection against subcutaneous pentylenetetrazole-induced seizures at 5 mg/kg, ip administered 2 hrs prior to PTZ challenge and measured after 30 mins", "assay_type": "functional", "conditions": "in the assay text read “30 mg/kg” for “5 mg/kg”", "how_it_was_run": "(§3)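 Mice get a single i.p. dose, then PTZ 85 mg/kg s.c. at 0.5, 1, 2, 3, 4 or 6 h after dosing. Seizure protection is recorded at each interval as percentage of six Swiss Albino mice protected.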"}, "Mus musculus [8]": {"system": "Mus musculus", "experiment": "Anticonvulsant activity in Swiss albino mouse assessed as protection against subcutaneous pentylenetetrazole-induced seizures at 5 mg/kg, ip administered 3 hrs prior to PTZ challenge and measured after 30 mins", "assay_type": "functional", "conditions": "in the assay text read “30 mg/kg” for “5 mg/kg”", "how_it_was_run": "as §3"}, "Rattus norvegicus [9]": {"system": "Rattus norvegicus", "experiment": "Cognitive enhancing effect in ip dosed PTZ-kindled rat assessed as decrease in ratio of second interaction trial to first interaction time by social recognition test (reference value: 0.928 +/- 0.234)", "assay_type": "functional"}, "Rattus norvegicus [10]": {"system": "Rattus norvegicus", "experiment": "Cognitive enhancing effect in ip dosed PTZ-kindled Wistar rat assessed as exploration preference by novel object recognition test (reference value: 5.7%)", "assay_type": "functional"}, "Rattus norvegicus [11]": {"system": "Rattus norvegicus", "experiment": "Anxiolytic activity in ip dosed PTZ-kindled Wistar rat assessed as time spent in light zone by light-dark test (reference value: 3.05 +/- 1.25%)", "assay_type": "functional"}, "Rattus norvegicus [12]": {"system": "Rattus norvegicus", "experiment": "Toxicity in Wistar rat assessed as TLC level at 200 mg/kg, po for 14 days (reference value: 7.23 +/- 1 10^3/mm3)", "assay_type": "organism-based", "conditions": "in vivo, 336 h"}, "Rattus norvegicus [13]": {"system": "Rattus norvegicus", "experiment": "Toxicity in Wistar rat assessed as neutrophil level at 200 mg/kg, po for 14 days (reference value: 17.33 +/- 3.21%)", "assay_type": "organism-based", "conditions": "in vivo, 336 h"}, "Rattus norvegicus [14]": {"system": "Rattus norvegicus", "experiment": "Toxicity in Wistar rat assessed as eosinophil level at 200 mg/kg, po for 14 days (reference value: 2.67 +/- 0.58%)", "assay_type": "organism-based", "conditions": "in vivo, 336 h"}, "Rattus norvegicus [15]": {"system": "Rattus norvegicus", "experiment": "Toxicity in Wistar rat assessed as basophils level at 200 mg/kg, po for 14 days (reference value: 0 +/0%)", "assay_type": "organism-based", "conditions": "in vivo, 336 h"}, "Rattus norvegicus [16]": {"system": "Rattus norvegicus", "experiment": "Toxicity in Wistar rat assessed as effect on SGOT level at 200 mg/kg, po for 14 days", "assay_type": "organism-based", "conditions": "in vivo, 336 h", "how_it_was_run": "(§4)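 Normal Wistar rats are given 200 mg/kg orally for 14 days, with vehicle-treated controls. Serum liver markers (SGOT, SGPT, ALP, total protein, total bilirubin) and renal markers (urea, creatinine, uric acid) are then measured, mean ± S.D.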"}, "Rattus norvegicus [17]": {"system": "Rattus norvegicus", "experiment": "Toxicity in Wistar rat assessed as effect on alkaline phosphatase level at 200 mg/kg, po for 14 days", "assay_type": "organism-based", "conditions": "in vivo, 336 h", "how_it_was_run": "as §4"}, "Rattus norvegicus [18]": {"system": "Rattus norvegicus", "experiment": "Toxicity in Wistar rat assessed as effect on blood urea level at 200 mg/kg, po for 14 days", "assay_type": "organism-based", "conditions": "in vivo, 336 h", "how_it_was_run": "as §4"}, "Rattus norvegicus [19]": {"system": "Rattus norvegicus", "experiment": "Toxicity in Wistar rat assessed as effect on creatinine level at 200 mg/kg, po for 14 days", "assay_type": "organism-based", "conditions": "in vivo, 336 h", "how_it_was_run": "as §4"}, "Rattus norvegicus [20]": {"system": "Rattus norvegicus", "experiment": "Toxicity in Wistar rat assessed as effect on uric acid level at 200 mg/kg, po for 14 days", "assay_type": "organism-based", "conditions": "in vivo, 336 h", "how_it_was_run": "as §4"}, "Rattus norvegicus [21]": {"system": "Rattus norvegicus", "experiment": "Toxicity in Wistar rat assessed as effect on potassium level at 200 mg/kg, po for 14 days", "assay_type": "organism-based", "conditions": "in vivo, 336 h"}}}
{"smiles": "Cc1ccc(NC(=S)NNC(=O)Nc2ccc(S(C)(=O)=O)cc2)cc1", "values": [{"measurement": "inhibition", "setting": "[1]", "value": 75, "unit": "%"}, {"measurement": "IC50", "setting": "[2]", "value": 2150, "unit": "nM"}, {"measurement": "Activity", "setting": "Mus musculus [3]", "value": 67, "unit": "%"}, {"measurement": "Activity", "setting": "Mus musculus [4]", "value": 83, "unit": "%"}, {"measurement": "Activity", "setting": "Mus musculus [5]", "value": 83, "unit": "%"}, {"measurement": "Activity", "setting": "Mus musculus [6]", "value": 83, "unit": "%"}, {"measurement": "Activity", "setting": "Mus musculus [7]", "value": 67, "unit": "%"}, {"measurement": "Activity", "setting": "Mus musculus [8]", "value": 83, "unit": "%"}, {"measurement": "Ratio", "setting": "Rattus norvegicus [9]", "value": 0.561}, {"measurement": "Activity", "setting": "Rattus norvegicus [10]", "value": 3.9, "unit": "%"}, {"measurement": "Activity", "setting": "Rattus norvegicus [11]", "value": 13.3, "unit": "%"}, {"measurement": "Activity", "setting": "Rattus norvegicus [12]", "value": 6.25, "unit": "×10³ /mm3"}, {"measurement": "Activity", "setting": "Rattus norvegicus [13]", "value": 21.5, "unit": "%"}, {"measurement": "Activity", "setting": "Rattus norvegicus [14]", "value": 2.5, "unit": "%"}, {"measurement": "Activity", "setting": "Rattus norvegicus [15]", "value": 0.5, "unit": "%"}, {"measurement": "Activity", "setting": "Rattus norvegicus [16]", "value": "Non-Toxic"}, {"measurement": "Activity", "setting": "Rattus norvegicus [17]", "value": "Non-Toxic"}, {"measurement": "Activity", "setting": "Rattus norvegicus [18]", "value": "Non-Toxic"}, {"measurement": "Activity", "setting": "Rattus norvegicus [19]", "value": "Non-Toxic"}, {"measurement": "Activity", "setting": "Rattus norvegicus [20]", "value": "Non-Toxic"}, {"measurement": "Activity", "setting": "Rattus norvegicus [21]", "value": "Non-Toxic"}]}
